Experimental data: ChEMBL document CHEMBL1155469, “Peptide nucleic acids conjugated to short basic peptides show improved pharmacokinetics and antisense activity in adipose tissue” (J Med Chem, 2010)
Calls of active or inactive are those of the source. No cut-off for these calls is given here.

What was measured:
Mus musculus [1] = experiment: Inhibition of PTEN expression in Balb/C mouse liver assessed as increase in mRNA levels at 8.25 mg/kg, ip administered thrice a week for 2 weeks measured 48 hrs after last dose […]; assay type: functional, organism-based; parameters: dose 8.25 mg/kg
Summary of the method: (§1)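 Male Balb/c mice, n=4 per group, dosed i.p. in PBS and sacrificed 48 h after last dose. Liver, kidney and adipose tissue homogenised at once in 4 M guanidine isothiocyanate, 25 mM EDTA, 50 mM Tris-HCl pH 6. RNA purified on columns and run by fluorescence-based quantitative RT-PCR. Target transcript levels normalised to cyclophilin A and expressed relative to saline-treated controls.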

Mus musculus [2] = experiment: Inhibition of PTEN expression in Balb/C mouse kidney assessed as increase in mRNA levels at 33 mg/kg, ip administered as single dose measured 48 hrs after last dose […]; assay type: functional, organism-based; parameters: dose 33 mg/kg; summary of the method: as §1
Mus musculus [3] = experiment: Acute toxicity in Balb/C mouse assessed as necrosis in kidney at 33 mg/kg, ip administered thrice a week for 2 weeks measured 48 hrs after last dose; assay type: organism-based; parameters: dose 33 mg/kg, route intraperitoneal; details: in vivo
Summary of the method: (§2)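 Male Balb/c mice aged 6–8 weeks, n=4 per group, dosed i.p. with compound suspended in PBS and filter sterilized, 10 ul/g body weight. Body weight tracked throughout the live phase. Under isoflurane anaesthesia, terminal cardiac-puncture bleed; serum taken for transaminases and other chemistries. Sacrifice by cervical dislocation 48 h after last dose, with liver and spleen weighed at necropsy. Kidneys examined by histopathology.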

Mus musculus [4] = experiment: Inhibition of PTEN expression in Balb/C mouse kidney assessed as increase in mRNA levels at 8.25 mg/kg, ip administered thrice a week for 2 weeks measured 48 hrs after last dose […]; assay type: functional, organism-based; parameters: dose 8.25 mg/kg; summary of the method: as §1
Mus musculus [5] = experiment: Acute toxicity in Balb/C mouse assessed as reduction in body weight at 33 mg/kg, ip administered thrice a week for 2 weeks measured 48 hrs after last dose; assay type: organism-based; parameters: dose 33 mg/kg, route intraperitoneal; details: in vivo; summary of the method: as §2
Mus musculus [6] = experiment: Inhibition of PTEN expression in Balb/C mouse adipose tissue assessed as increase in mRNA levels at 8.25 mg/kg, ip administered thrice a week for 2 weeks measured 48 hrs after last dose by […]; assay type: functional, organism-based; parameters: dose 8.25 mg/kg; summary of the method: as §1
Mus musculus [7] = experiment: Acute toxicity in Balb/C mouse assessed as necrosis in kidney at 8.5 mg/kg, ip administered thrice a week for 2 weeks measured 48 hrs after last dose; assay type: organism-based; parameters: dose 8.5 mg/kg, route intraperitoneal; details: in vivo; summary of the method: as §2
Mus musculus [8] = experiment: Acute toxicity in Balb/C mouse assessed as reduction in body weight at 8.5 mg/kg, ip administered thrice a week for 2 weeks measured 48 hrs after last dose; assay type: organism-based; parameters: dose 8.5 mg/kg, route intraperitoneal; details: in vivo; summary of the method: as §2
Mus musculus [9] = experiment: Acute toxicity in Balb/C mouse assessed as reduction in body weight at 10.5 umol/kg, ip administered thrice a week for 2 weeks measured 48 hrs after last dose; assay type: organism-based; details: in vivo; summary of the method: as §2
Mus musculus [10] = experiment: Inhibition of IR expression in Balb/C mouse adipose tissue assessed as upregulation of IR-A transcript at 6.0 umol/kg, ip administered thrice a week for 2 weeks measured 48 hrs after last dose by […]; assay type: functional; parameters: scale not given: the % may be the effect or the level left; summary of the method: as §1
Mus musculus [11] = experiment: Inhibition of IR expression in Balb/C mouse kidney assessed as upregulation of IR-A transcript at 6.0 umol/kg, ip administered thrice a week for 2 weeks measured 48 hrs after last dose […]; assay type: functional, organism-based; summary of the method: as §1
Mus musculus [12] = experiment: Inhibition of IR expression in Balb/C mouse kidney assessed as reduction in IR-B transcript at 1.5 umol/kg, ip administered thrice a week for 2 weeks measured 48 hrs after last dose […]; assay type: functional, organism-based; summary of the method: as §1
Mus musculus [13] = experiment: Acute toxicity in Balb/C mouse assessed as reduction in body weight at 1.5 to 6.0 umol/kg, ip administered thrice a week for 2 weeks measured 48 hrs after last dose; assay type: organism-based; details: in vivo; summary of the method: as §2
Mus musculus [14] = experiment: Inhibition of IR expression in Balb/C mouse liver assessed as upregulation of IR-A transcript at 6.0 umol/kg, ip administered thrice a week for 2 weeks measured 48 hrs after last dose by quantitative RT-PCR analysis
Mus musculus [15] = experiment: Inhibition of IR expression in Balb/C mouse liver assessed as upregulation of IR-A transcript at 1.5 umol/kg, ip administered thrice a week for 2 weeks measured 48 hrs after last dose by quantitative RT-PCR analysis
Mus musculus [16] = experiment: Acute toxicity in Balb/C mouse assessed as change in liver weight at 1.5 to 6.0 umol/kg, ip administered thrice a week for 2 weeks measured 48 hrs after last dose; assay type: organism-based; details: in vivo; summary of the method: as §2
Mus musculus [17] = experiment: Inhibition of IR expression in Balb/C mouse kidney assessed as reduction in IR-B transcript at 6.0 umol/kg, ip administered thrice a week for 2 weeks measured 48 hrs after last dose […]; assay type: functional, organism-based; summary of the method: as §1
Mus musculus [18] = experiment: Inhibition of IR expression in Balb/C mouse adipose tissue assessed as reduction in IR-B transcript at 6.0 umol/kg, ip administered thrice a week for 2 weeks measured 48 hrs after last dose […]; assay type: functional; parameters: scale not given: the % may be the effect or the level left; summary of the method: as §1
Mus musculus [19] = experiment: Acute toxicity in Balb/C mouse assessed as change in plasma chemistry at 1.5 to 6.0 umol/kg, ip administered thrice a week for 2 weeks measured 48 hrs after last dose; assay type: organism-based; details: in vivo; summary of the method: as §2
Mus musculus [20] = experiment: Acute toxicity in Balb/C mouse assessed as change in spleen weight at 1.5 to 6.0 umol/kg, ip administered thrice a week for 2 weeks measured 48 hrs after last dose; assay type: organism-based; details: in vivo; summary of the method: as §2
Mus musculus [21] = experiment: Inhibition of IR expression in Balb/C mouse kidney assessed as upregulation of IR-A transcript at 1.5 umol/kg, ip administered thrice a week for 2 weeks measured 48 hrs after last dose […]; assay type: functional, organism-based; summary of the method: as §1

For `Cc1cn(CC(=O)N(CCNC(=O)CN(CCNC(=O)[C@H](CCCCN)N(CCNC(=O)CNC(=O)[C@@H](CCCCN)NC(=O)[C@@H](CCCCN)NC(=O)[C@@H](C)NC(=O)[C@@H](CC(C)C)NC(=O)[C@@H](CCCCN)NC(=O)[C@@H](CC(C)C)NC(=O)[C@@H](C)NC(=O)[C@@H](C)NC(=O)[C@@H](CCCCN)NC(=O)[C@@H](CC(C)C)NC(=O)[C@@H](CC(C)C)NC(=O)[C@@H](CCCCN)NC(=O)[C@H](N)CCCCN)C(=O)Cn2cc(C)c(=O)[nH]c2=O)C(=O)Cn2ccc(N)nc2=O)CC(=O)NCCN(CC(=O)NCCN(CC(=O)NCCN(CC(=O)NCCN(CC(=O)NCCN(CC(=O)NCCN(CC(=O)NCCN(CC(=O)NCCN(CC(=O)NCCN(CC(=O)NCCN(CC(=O)NCCN(CC(=O)NCCN(CC(=O)NCCN(CC(=O)N[C@@H](CCCCN)C(N)=O)C(=O)Cn2cnc3c(N)ncnc32)C(=O)Cn2ccc(N)nc2=O)C(=O)Cn2cnc3c(N)ncnc32)C(=O)Cn2cc(C)c(=O)[nH]c2=O)C(=O)Cn2ccc(N)nc2=O)C(=O)Cn2cc(C)c(=O)[nH]c2=O)C(=O)Cn2cnc3c(N)ncnc32)C(=O)Cn2ccc(N)nc2=O)C(=O)Cn2cnc3c(N)ncnc32)C(=O)Cn2ccc(N)nc2=O)C(=O)Cn2cnc3c(=O)[nH]c(N)nc32)C(=O)Cn2cnc3c(N)ncnc32)C(=O)Cn2ccc(N)nc2=O)c(=O)[nH]c1=O`, which Activity (Mus musculus [1]) is on record?
The Activity was “inactive”.

What about the Activity (Mus musculus [2]) of the same molecule?
The Activity was “inactive”.

And the Activity (Mus musculus [3])?
Its Activity is “Toxic”.

What about the Activity (Mus musculus [4]) of the same molecule?
Its Activity is “inactive”.

And the Activity (Mus musculus [5])?
The Activity was “Toxic”.

And the Activity (Mus musculus [6])?
The Activity was “inactive”.

And the Activity (Mus musculus [7])?
Its Activity is “Toxic”.

What about the Activity (Mus musculus [8]) of the same molecule?
The Activity was “Toxic”.

Which Activity (Mus musculus [9]) does the source give for `Cc1cn(CC(=O)N(CCNC(=O)CN(CCNC(=O)CN(CCNC(=O)CN(CCNC(=O)CN(CCNC(=O)CN(CCNC(=O)CN(CCNC(=O)CN(CCNC(=O)[C@H](CCCCN)N(CCNC(=O)CN(CCNC(=O)CN(CCNC(=O)CN(CCNC(=O)[C@H](CCCCN)NC(=O)[C@H](CCCCN)NC(=O)[C@H](CCCCN)NC(=O)[C@H](CCCCN)NC(=O)[C@H](CCCCN)NC(=O)[C@H](CCCCN)NC(=O)[C@H](CCCCN)NC(=O)[C@@H](N)CCCCN)C(=O)Cn2cnc3c(N)ncnc32)C(=O)Cn2ccc(N)nc2=O)C(=O)Cn2ccc(N)nc2=O)C(=O)Cn2cc(C)c(=O)[nH]c2=O)C(=O)Cn2cnc3c(N)ncnc32)C(=O)Cn2ccc(N)nc2=O)C(=O)Cn2cc(C)c(=O)[nH]c2=O)C(=O)Cn2cnc3c(=O)[nH]c(N)nc32)C(=O)Cn2cc(C)c(=O)[nH]c2=O)C(=O)Cn2ccc(N)nc2=O)C(=O)Cn2ccc(N)nc2=O)CC(=O)NCCN(CC(=O)NCCN(CC(=O)NCCN(CC(=O)NCCN(CC(=O)NCCN(CC(=O)NCCN(CC(=O)NCCN(CC(=O)NCCN(CC(=O)N[C@@H](CCCCN)C(N)=O)C(=O)Cn2cnc3c(N)ncnc32)C(=O)Cn2ccc(N)nc2=O)C(=O)Cn2ccc(N)nc2=O)C(=O)Cn2cnc3c(N)ncnc32)C(=O)Cn2ccc(N)nc2=O)C(=O)Cn2cnc3c(=O)[nH]c(N)nc32)C(=O)Cn2cnc3c(=O)[nH]c(N)nc32)C(=O)Cn2ccc(N)nc2=O)c(=O)[nH]c1=O` here?
The Activity was “Toxic”.

And the Activity (Mus musculus [10])?
The Activity was 200%.

And the Activity (Mus musculus [11])?
Its Activity is “Active”.

And the Activity (Mus musculus [12])?
The Activity was “inactive”.

What about the Activity (Mus musculus [13]) of the same molecule?
The Activity was “Non-toxic”.

What about the Activity (Mus musculus [14]) of the same molecule?
Its Activity is “Active”.

What about the Activity (Mus musculus [15]) of the same molecule?
The Activity was “Active”.

And the Activity (Mus musculus [16])?
Its Activity is “Non-toxic”.

And the Activity (Mus musculus [17])?
Its Activity is “inactive”.

What about the Activity (Mus musculus [18]) of the same molecule?
Its Activity is 50%.

What about the Activity (Mus musculus [19]) of the same molecule?
The Activity was “Non-toxic”.

And the Activity (Mus musculus [20])?
The Activity was “Non-toxic”.

What about the Activity (Mus musculus [21]) of the same molecule?
The Activity was “Active”.
